How the values were obtained:
[1] = test system: D14 / D3; experiment: AlphaScreen assay of GST-D14 / His-D3 interaction in response to GR24; assay type: binding, O. sativa; conditions: increasing GR24, pH 6.5, mean ± s.d. of biological triplicates
Procedure, shortened: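 GST-D14 is held on glutathione donor beads and His-D3 (ASK1-D3 complex, 1 μM) on anti-6xHis acceptor beads, both at 5 μg/ml. D14 at 100–500 nM. Buffer is 50 mM MES, 150 mM NaCl, 1 mM DTT, 0.1 mg/ml BSA. GR24 is titrated. Signal is read at 520–620 nm after 680 nm excitation, averaged over three experiments.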

[2] = test system: AtSMXL7-YFP; experiment: SMXL7-YFP level in tobacco epidermal cells; assay type: cell-based, Arabidopsis thaliana, expressed in Nicotiana benthamiana; conditions: co-expressed with D14-CTH-mCherry; 10 μM GR24, 120 min; n=7 nuclei; p = 4.401×10^−2
[3] = test system: D14-D3-ASK1; assay type: binding, O. sativa (ASK1: A. thaliana); conditions: for complex formation with D14-D3-ASK1: in the presence of GR24 (100–200 μM)
Procedure, shortened: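 Purified proteins (20–50 μM) were preincubated for 1 h at 4 °C with 100–200 μM GR24, or with acetone as control, in 20 mM HEPES pH 7.0, 150 mM NaCl, 2 mM DTT. Samples were run on Superdex-200 Increase 10/300 at 0.5 mL/min. Fractions of 0.5 ml were analysed by SDS-PAGE with Coomassie staining; repeated at least three times.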

[4] = biological target: T1, D14 (Oryza sativa subsp. japonica, UniProt Q10QA5); experiment: AlphaScreen competition of D3-CTH peptide with His-D3 for binding GST-D14; set-up: species or system O. sativa; conditions: 10 μM GR24 (saturating), dose-dependent, 50 mM MES pH 6.5, 150 mM NaCl, 1 mM DTT, 0.1 mg/ml BSA, mean ± s.d. of biological triplicates
T1 sequence (Q10QA5 52-318): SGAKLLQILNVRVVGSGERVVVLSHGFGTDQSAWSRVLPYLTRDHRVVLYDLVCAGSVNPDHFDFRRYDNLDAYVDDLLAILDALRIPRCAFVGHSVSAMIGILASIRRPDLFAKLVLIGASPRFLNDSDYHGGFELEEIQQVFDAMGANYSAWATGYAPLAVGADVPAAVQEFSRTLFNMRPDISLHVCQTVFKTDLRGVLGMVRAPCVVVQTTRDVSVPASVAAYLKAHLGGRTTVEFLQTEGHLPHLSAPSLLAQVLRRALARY

[5] = test system: D14 / D53-D2; experiment: GST-pulldown of D14 and D53-D2 in the presence of D3-CTH; assay type: binding, O. sativa; conditions: in the presence of GR24, repeated thrice
Procedure, shortened: (§1)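 GST-tagged bait (~20–40 μg) and His-tagged or untagged prey (~10–25 μg) were incubated with GST beads for 30 min at 4 °C in 40 mM Tris-HCl pH 7, 100 mM NaCl, 2 mM DTT, 0.01% BSA. GR24 was at 20–100 μM with acetone as control. Beads were washed in 250 mM NaCl buffer with 0.01% Tween 20 and eluted with SDS sample buffer or 5 mM glutathione. Read-out: SDS-PAGE with Ponceau or anti-GST/anti-His Western.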

[6] = test system: D53-D2 / D14; experiment: AlphaScreen assay of D53-D2-D14 interaction; assay type: binding, O. sativa; conditions: DMSO control, mean ± s.d. of biological triplicates
Procedure, shortened: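 AlphaScreen proximity read. The GST-tagged partner sits on glutathione donor beads and the His-tagged partner on anti-6xHis acceptor beads (5 μg/ml each). Uses 100–500 nM D14 or D53 and 1 μM ASK1-D3 in 50 mM MES pH 6.5, 150 mM NaCl, 1 mM DTT, 0.1 mg/ml BSA. Excitation 680 nm, emission 520–620 nm. Peptide reactions carry matched DMSO; DMSO-only serves as control.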

[7] = biological target: T1, D14; experiment: YLG hydrolysis assay; assay type: biochemical, O. sativa
Procedure, shortened: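 Recombinant rice D14 (residues 52–318, SUMO tag cleaved) at 1–2 μg, with co-expressed ASK1-D3 complex and D53-D2, plus YLG. Buffer is 50 mM MES pH 6.5, 150 mM NaCl, 1 mM DTT under plate seal. Fluorescence (ex 480/em 520 nm) is read every 10 s over 50–60 min and converted to fluorescein concentration via a standard curve before curve fitting. Repeated at least three times.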

[8] = biological target: T1, D14; experiment: Pull-down assay with GST-tagged D53-N, D53-D1 or D53-D2 and His-D14; assay type: binding, O. sativa; conditions: GST-tagged D53 domains, GR24
Procedure, shortened: as §1

[9] = test system: D53; experiment: D53 stability in a reconstituted cell-free system; assay type: biochemical, O. sativa (extract: Arabidopsis seedlings); conditions: max2–1 seedling extract; 10 μM GR24; 22 °C

Molecule: CC1=C[C@H](O/C=C2/C(=O)O[C@@H]3c4ccccc4C[C@H]23)OC1=O [GR24]
- D3-D14 interaction [1]: GR24-dependent D3-D14 interaction
- SMXL7 reduction upon GR24 treatment [2]: 11.8%

Molecule: CCOC(=O)c1ccccc1-c1c2ccc(=O)cc-2oc2cc(OC3C=C(C)C(=O)O3)ccc12 (stereo not shown) [YLG, Yoshimulactone Green, reference compound]
- complex assembly among D14, D3-ASK1 and D53-D2 ([3]; Superdex-200, in the presence of YLG): can induce complex assembly among D14, D3-ASK1, and the D53-D2 domain

Molecule: D3-CTH peptide: 28 amino acids D3-CTH peptide (28aa, D3_693–720), O. sativa (ENDLMFTEMRAESWLRFEVQLNSRQIDD; UniProt Q5VMP0 693-720, looked up, fragment)
- competition with D3 for binding D14 [4]: able to compete with D3 for binding D14
- stimulation of D14 and D53-D2 pulling down each other [5]: able to stimulate D14 and D53-D2 to pull down each other in the presence of GR24
- promotion of D53-D2-D14 interaction [6]: elicited the same effect in a dose-dependent manner

Molecule: D3_693–707: 15aa D3 peptide (ENDLMFTEMRAESWL; UniProt Q5VMP0 693-707, looked up, fragment)
- promotion of D53-D2-D14 interaction [6]: did not stimulate binding

Molecule: D3_708–720: 13aa D3 peptide (RFEVQLNSRQIDD; UniProt Q5VMP0 708-720, looked up, fragment)
- promotion of D53-D2-D14 interaction [6]: did not stimulate binding

B1: D53 D2 domain: D53 D2 domain (D53-D2, 718–1,131) (protein)
chain: NSDLSNYKLLVERLFKVVGRQEEALSAICESIVRCRSTESRRGPNRNDIWLCFHGSDSMAKKRIAVALAELMHGSKDNLIYLDLNLQDWDDSSFRGKTGIDCIVEQLSKKRQSVLFLDNIDRADCLVQDSLSDAIKSGRFQDMRGKVVDINDSIVVLSRSMIQGSKNGLEEGLSFSEEKILATRGHRLKILVEPGRAITSGCPSGKVVVSPRHFLTKIQASLCSGSISKRKLSISDDQEKLQESPSSSKRLHRTSSVPFDLNLPVDEDEPLDADDDSSSHENSYGNTEKSIDALLHSVDGSINFKPFDFDKLADDMLQEFSNILRKNLGSECMLEIDVGAMEQILAAAWKSEEDRKPVPTWLEQVFARSLDELKLKRKHVSSSTLRLVACEDTVPAVKGDGLGVLLPPRIILDC
modifications: left off: GST, end not stated, kept
- effect on D3-ASK1-arrested D14 kinetics ([7]; D14 + ASK1-D3, D53-D2 at two concentrations): little change in the enzymatic kinetics
- complex formation with D14-D3-ASK1 ([3]; Superdex-200): can form a stable complex with D14-D3-ASK1 in the presence of GR24
- requirement for stable association with D14 ([3]; Superdex-200, ± ASK1-D3, GR24): stably associated with D14 only in the presence of D3 and GR24
- binding D14 [8]: solely responsible for binding D14 in a GR24-dependent manner

B2: D53: Full length D53 (O. sativa), expressed as a GST fusion protein (protein)
chain: MPTPVAAARQCLSPAAVPALDAAVASSRRRAHAQTTSLHLISSLLAPPAPPLLRDALARARSAAYSPRVQLKALDLCFAVSLDRLPSVSASSSSSGAADEPPVSNSLMAAIKRSQANQRRNPDTFHFYHQAATAQTPAAVKVELSHLVLAILDDPVVSRVFAEAGFRSGDIKLAILRPAPPMPLLGRLPTRTRPPPLFLCSFAAADDADVPSPAGNLAGAGEENCRRIAEILSRGRNPMLVGVGAASAADDFAAASPYRIIHVDPNTIDRSDLGVAAAMASATSGLIISIGDLKQLVPDEDAEAQEKGRRVVAEVTRVLETHSKVGRVWVMGWSATYETYLAFLSKFPLVDKDWDLQLLPITAVHAAATAGPAAAAAGLMPPATTVAAFSKPAASLMDSFVPFGGFLCDNYEENSLTANSCPQALRCQQCNDKYEQEVATIISASGITAEDHHQGGLPSLLQNGSMMGPNNGFDPVKARDDRMVLNSKILNLRKKWNEYCLRLHQDHQRINRDPYKPFPRYIGVPTDKERSANSSKGSESVGVQKDVIKPCAVSAVHSSSTARPISSPSVTNKRNEDLVLNLQARHSKSDENLQERGMQSQHGTLSNVDNPDDHVSPSSAAPVETDLVLGTPRECSSKGSSSTCSKRVEDSERSVHLVPKKVDDLNLKHPQLSVQPNSCSWSSINVGKTSHSTLHSVASGGFSAFGQWQKRSPLAAQNSDLSNYKLLVERLFKVVGRQEEALSAICESIVRCRSTESRRGPNRNDIWLCFHGSDSMAKKRIAVALAELMHGSKDNLIYLDLNLQDWDDSSFRGKTGIDCIVEQLSKKRQSVLFLDNIDRADCLVQDSLSDAIKSGRFQDMRGKVVDINDSIVVLSRSMIQGSKNGLEEGLSFSEEKILATRGHRLKILVEPGRAITSGCPSGKVVVSPRHFLTKIQASLCSGSISKRKLSISDDQEKLQESPSSSKRLHRTSSVPFDLNLPVDEDEPLDADDDSSSHENSYGNTEKSIDALLHSVDGSINFKPFDFDKLADDMLQEFSNILRKNLGSECMLEIDVGAMEQILAAAWKSEEDRKPVPTWLEQVFARSLDELKLKRKHVSSSTLRLVACEDTVPAVKGDGLGVLLPPRIILDC
modifications: left off: GST, end not stated, kept
- effect on D14 inhibited by D3 C-terminal peptide ([7]; D14 + D3-CTH, initial reaction and slow linear phase): robustly blocked the inhibition of the enzymatic activity of D14 by the D3 C-terminal peptide
- complex formation with D14-D3-ASK1 ([3]; Superdex-200): can form a stable complex with D14-D3-ASK1 in the presence of GR24

B3: C-terminally truncated D3 mutant protein: D3ΔCTH (O. sativa, residues 1–693) co-expressed with ASK1 (protein, UniProt Q5VMP0 1-693, looked up, fragment)
chain: MAEEEEVEEGRSSSSAILDLPEPLLLHILSFLTDVRSRHRAALACGRMRAAERATRSELSLRGDPRSPGFLFLSHAFRFPALEHLDLSLVSPWGHPLLSSVPPCGGGGGGAPSASSSSGMNVYHPEAISEQNAFIAARLAGCFPAVTSLAVYCRDPTTLANLTPHWQASLRRVKLVRWHQRPPTLPDGADLEPLLETCAALRELDLSEFYCWTEDVVRALTTHPSATAALTHLDLGLAAATDGFKSSELGPIAASCPNLRKLVAPCLFNPRFSDCVGDDALLSLATSCPRLTVLRLSEPFEAAANIQREEAAITVAGLVAFFAALPALEDFTMDLQHNVLEAAPAMEALARRCPRIKFLTLGSFQGLCKASWLHLDGVAVCGGLESLYMKNCQDLTDASLAAIGRGCRRLAKFGIHGCDLVTSAGIRRLAFTLRPTLKEVTVLHCRLLHTAECLTALSPIRDRIESLEINCVWNTTEQPCSVANGTTTECDPEDDELGEVYESAAKKCRYMEFDDLGSWEMLRSLSLWFSAGQLLSPLISAGLDSCPVLEEISIKVEGDCRTCPRPAPRTIFGLSDLAGFPVLAKMKLDLSEAVGYALTAPTGQMDLSLWERFYLHGIESLQTLYELDYWPPQDKDVHHRSLTLPAVGLIQRCVGLRKLFIHGTTHEHFMTFFLSIPNLRDMQLREDYYPAPE
modifications: co-expressed with ASK1
- ternary complex with D14 and D53-D2 ([3]; sizing column, D14-GR24, D53-D2): could neither form a ternary complex with D14 and D53-D2 on a sizing column
- restoration of D53-degrading activity of max2–1 extracts [9]: nor restore the D53 degradation activity of the max2–1 extracts

From article PMC6265067 (Nature, 2018)
